ChEMBL document CHEMBL1949504, “Synthesis and anti-leishmanial activity of 5-(5-nitrofuran-2-yl)-1,3,4-thiadiazol-2-amines containing N-[(1-benzyl-1H-1,2,3-triazol-4-yl)methyl] moieties” (Eur J Med Chem, 2012)
The source made the active and inactive calls. No cut-off for these calls is given here.

How the values were obtained:
Format in all cases: functional, organism-based
Leishmania major [1] = experiment: Antileishmanial activity against promastigotes of Leishmania major […] by MTT assay
Method in brief: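 Promastigotes of L. major vaccine strain MRHO/IR/75/ER were used. Two or more independent experiments were run in triplicate. IC50 was obtained by linear regression and reported as the mean. Meglumine antimonate served as the standard drug.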

Leishmania major [2] = experiment: Antiamastigote activity against Leishmania major MHOM/1L/80/ER amastigotes infected in mouse primary peritoneal macrophages assessed as decrease in number of intracellular amastigotes per macrophage after 24 hrs using Giemsa staining
Method in brief: (§1)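 Mouse peritoneal macrophages on glass coverslips at 1 × 10^6/well were infected for 2 h with stationary-phase promastigotes in RPMI (2 × 10^6/well, 3 parasites per macrophage). Extracellular parasites were washed off, then compound-containing medium was added for 24 h. Cells were methanol-fixed and Giemsa-stained, with 100 cells counted per well. Two experiment sets were run.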

Leishmania major [3] = experiment: Antiamastigote activity against Leishmania major MHOM/1L/80/ER amastigotes infected in mouse primary peritoneal macrophages assessed as percentage of macrophage infectivity after 24 hrs using Giemsa staining; method in brief: as §1
Leishmania major [4] = experiment: Antiamastigote activity against Leishmania major MHOM/1L/80/ER amastigotes infected in mouse primary peritoneal macrophages assessed as infectivity index after 24 hrs using Giemsa staining
Method in brief: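 Macrophage infection and treatment were as for the amastigote counts: 1 × 10^6 peritoneal macrophages/well, infected 2 h at 3 promastigotes per cell, washed, then drug exposure for 24 h. Giemsa staining after methanol fixation, 100 cells examined per well. Infectivity index = % macrophages with at least one intracellular parasite × mean parasites per infected macrophage. Two experiment sets.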

| Compound | IC50 (Leishmania major [1]; Leishmania major) [µM] | Activity (Leishmania major [2]) | Activity (Leishmania major [3]) | Activity (Leishmania major [4]) | IC50 (Leishmania major [1]) [µM] |
| --- | --- | --- | --- | --- | --- |
| Cc1ccc(Cn2cc(CNc3nnc(-c4ccc([N+](=O)[O-])o4)s3)nn2)cc1 | 12.2 | Active | Active | Active |  |
| O=[N+]([O-])c1ccc(-c2nnc(NCc3cn(Cc4ccc(F)cc4)nn3)s2)o1 | 21.4 | Active | Active | Active |  |
| Cc1cccc(Cn2cc(CNc3nnc(-c4ccc([N+](=O)[O-])o4)s3)nn2)c1 | 21.9 | Active | Active | Active |  |
| Cc1ccccc1Cn1cc(CNc2nnc(-c3ccc([N+](=O)[O-])o3)s2)nn1 | 25.2 |  |  |  |  |
| O=[N+]([O-])c1ccc(-c2nnc(NCc3cn(Cc4ccccc4F)nn3)s2)o1 | 19 | Active | Active | Active |  |
| O=[N+]([O-])c1ccc(-c2nnc(NCc3cn(Cc4c(F)cccc4Cl)nn3)s2)o1 | 17.4 | Active | Active | Active |  |
| O=[N+]([O-])c1ccc(-c2nnc(NCc3cn(Cc4ccccc4Cl)nn3)s2)o1 | 18.9 | Active | Active | Active |  |
| O=[N+]([O-])c1ccc(Cn2cc(CNc3nnc(-c4ccc([N+](=O)[O-])o4)s3)nn2)cc1 | 32.7 |  |  |  |  |
| O=[N+]([O-])c1ccc(-c2nnc(NCc3cn(Cc4ccc(Cl)cc4Cl)nn3)s2)o1 | 19.9 | Active | Active | Active |  |
| O=[N+]([O-])c1ccc(-c2nnc(NCc3cn(Cc4ccc(Cl)cc4)nn3)s2)o1 | 88.8 |  |  |  |  |
| O=[N+]([O-])c1ccc(-c2nnc(NCc3cn(Cc4ccc(Cl)c(Cl)c4)nn3)s2)o1 | 132 |  |  |  |  |
| O=[N+]([O-])c1ccc(-c2nnc(NCc3cn(Cc4cccc(Cl)c4)nn3)s2)o1 | 108 |  |  |  |  |
| O=[N+]([O-])c1ccc(-c2nnc(NCc3cn(Cc4cccc(Cl)c4Cl)nn3)s2)o1 | 104 |  |  |  |  |
| O=[N+]([O-])c1ccc(-c2nnc(NCc3cn(Cc4ccccc4)nn3)s2)o1 | 19.6 | Active | Active | Active |  |
| MEGLUMINE ANTIMONATE |  |  |  |  | 68300 |
